# Activity calls are given as the source filed them. The calls are words filed in the database; no cut-off is given here.
# Legend:
# Mus musculus [1] = experiment: Anticonvulsant activity in CF1 albino mouse assessed as protection against maximal electroshock-induced seizures at 400 mg/kg, ip; format: functional, organism-based; set-up: dose 400 mg/kg
# How it was run: (§1)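 Adult male CF no. 1 albino mice (18-25 g). Test compound suspended in 0.5% methylcellulose and given intraperitoneally at 0.01 mL/g body weight. Maximal electroshock challenge at the stated time. Read-out is the number of animals protected over the number tested; neurotoxicity is scored in parallel.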
# Mus musculus [2] = experiment: Teratogenic effect in VPA-induced SWV mouse assessed as number of fetuses with neural tube deffects at 671 mg/kg, ip administered on morning of day 8 of gestation; format: toxicity, organism-based; set-up: dose 671 mg/kg, route intraperitoneal; conditions: in vivo
# How it was run: (§2)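 Inbred SWV mouse strain highly susceptible to VPA-induced neural tube defects. Each dam received a single ip injection on gestation day 8.5, dosed within 1.8-4.2 mmol/kg, against a control of 25% aqueous Cremophor EL. Groups were compared with the control, and with the matched VPA sodium-salt dose, by Fisher's exact test (p < 0.05).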
# Mus musculus [3] = experiment: Teratogenic effect in SWV mouse assessed as live fetuses at 502 mg/kg, ip administered on morning of day 8 of gestation; format: toxicity, organism-based; set-up: dose 502 mg/kg, route intraperitoneal; conditions: in vivo
# Mus musculus [4] = experiment: Teratogenic effect in SWV mouse assessed as resorptions at 502 mg/kg, ip administered on morning of day 8 of gestation; format: toxicity, organism-based; set-up: dose 502 mg/kg, route intraperitoneal; conditions: in vivo; how it was run: as §2
# Mus musculus [5] = species on record: Mus musculus; experiment: Protective index, ratio of TD50 for CF1 albino mouse to ED50 for 32 mA current-induced CF1 albino mouse seizure model; format: functional
# How it was run: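 Protective index is the mouse TD50 (minimal motor impairment) divided by the 6 Hz test ED50 at 32 or 44 mA. Male CF no. 1 mice were dosed ip in 0.5% methylcellulose, and values came from probit analysis.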
# Rattus norvegicus [6] = experiment: Anticonvulsant activity in albino Sprague-Dawley rat assessed as protection against maximal electroshock-induced seizures at 100 mg/kg, po; format: functional, organism-based; set-up: dose 100 mg/kg
# How it was run: (§3)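 Adult male Sprague-Dawley albino rats (100-150 g) dosed orally with compound suspended in 0.5% methylcellulose (0.04 mL per 10 g). Maximal electroshock challenge at the stated time. Protection is scored in 25% steps as the fraction of animals protected, with neurotoxicity recorded in parallel.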
# Mus musculus [7] = experiment: Neurotoxicity in CF1 albino mouse at 30 mg/kg, ip after 0.5 hrs; format: toxicity, organism-based; set-up: dose 30 mg/kg, route intraperitoneal; conditions: in vivo
# How it was run: (§4)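 Male CF no. 1 albino mice (18-25 g) received a single ip dose as a suspension in 0.5% methylcellulose. The read-out was the number of animals showing neurotoxicity (minimal motor impairment) over the number tested.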
# Mus musculus [8] = experiment: Anticonvulsant activity in CF1 albino mouse assessed as protection against scMet-induced seizures at 30 mg/kg, ip after 4 hrs; format: functional, organism-based; set-up: dose 30 mg/kg
# How it was run: (§5)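 Adult male CF no. 1 albino mice (18-25 g) dosed intraperitoneally with compound suspended in 0.5% methylcellulose (0.01 mL/g). Convulsant challenge given subcutaneously as a 0.85% pentylenetetrazol solution in 0.9% saline. Read-out is animals protected over animals tested, with neurotoxicity scored in parallel.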
# Rattus norvegicus [9] = species on record: Rattus norvegicus; experiment: Protective index, ratio of TD50 for albino Sprague-Dawley rat to ED50 for scMet-induced albino Sprague-Dawley rat seizure model; format: functional
# How it was run: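 Protective index is the rat TD50 (minimal motor impairment) divided by the ED50 in the MES or sc pentylenetetrazol test. Male Sprague-Dawley rats were dosed orally in 0.5% methylcellulose, and both values came from probit analysis.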
# Mus musculus [10] = experiment: Teratogenic effect in SWV mouse assessed as number of implants at 502 mg/kg, ip administered on morning of day 8 of gestation; format: toxicity, organism-based; set-up: dose 502 mg/kg, route intraperitoneal; conditions: in vivo; how it was run: as §2
# Mus musculus [11] = experiment: Anticonvulsant activity in CF1 albino mouse assessed as protection against scMet-induced seizures at 30 mg/kg, ip after 0.5 hrs; format: functional, organism-based; set-up: dose 30 mg/kg; how it was run: as §5
# Rattus norvegicus [12] = species on record: Rattus norvegicus; experiment: Anticonvulsant activity in hippocampal kindled Sprague-Dawley rat model; format: functional; conditions: albino Sprague-Dawley, Hippocampus
# Rattus norvegicus [13] = experiment: Anticonvulsant activity in albino Sprague-Dawley rat assessed as protection against maximal electroshock-induced seizures at 50 mg/kg, po after 30 mins; format: functional; how it was run: as §3
# Mus musculus [14] = experiment: Anticonvulsant activity in CF1 albino mouse assessed as protection against maximal electroshock-induced seizures at 300 mg/kg, ip after 0.5 hrs; format: functional, organism-based; set-up: dose 300 mg/kg; how it was run: as §1
# Mus musculus [15] = experiment: Teratogenic effect in SWV mouse assessed as number of litters at 671 mg/kg, ip administered on morning of day 8 of gestation; format: toxicity, organism-based; set-up: dose 671 mg/kg, route intraperitoneal; conditions: in vivo; how it was run: as §2
# Mus musculus [16] = experiment: Teratogenic effect in SWV mouse assessed as number of litters at 502 mg/kg, ip administered on morning of day 8 of gestation; format: toxicity, organism-based; set-up: dose 502 mg/kg, route intraperitoneal; conditions: in vivo; how it was run: as §2
# Mus musculus [17] = experiment: Neurotoxicity in CF1 albino mouse assessed as minimal motor impairment at 150 mg/kg, ip; format: toxicity, organism-based; set-up: dose 150 mg/kg, route intraperitoneal; conditions: in vivo; how it was run: as §4
# Rattus norvegicus [18] = experiment: Anticonvulsant activity in albino Sprague-Dawley rat assessed as protection against maximal electroshock-induced seizures at 50 mg/kg, po after 1 hr; format: functional; how it was run: as §3
# Mus musculus [19] = experiment: Teratogenic effect in SWV mouse assessed as resorptions at 336 mg/kg, ip administered on morning of day 8 of gestation; format: toxicity, organism-based; set-up: dose 336 mg/kg, route intraperitoneal; conditions: in vivo; how it was run: as §2
# Mus musculus [20] = experiment: Anticonvulsant activity in CF1 albino mouse assessed as protection against maximal electroshock-induced seizures at 300 mg/kg, ip after 4 hrs; format: functional, organism-based; set-up: dose 300 mg/kg; how it was run: as §1
# Rattus norvegicus [21] = experiment: Anticonvulsant activity in albino Sprague-Dawley rat assessed as protection against scMet-induced seizures at 2 mg/kg, po; format: functional, organism-based; set-up: dose 2 mg/kg
# How it was run: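 Oral dosing of male Sprague-Dawley rats (100-150 g) with compound in 0.5% methylcellulose. Convulsant challenge given subcutaneously as a 2.82% pentylenetetrazol solution in 0.9% saline. Groups of about 8 rats per dose. For quantitation, doses spanning 0% to 100% protection were fitted by probit analysis to give ED50 with 95% confidence interval.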
# Mus musculus [22] = experiment: Teratogenic effect in SWV mouse assessed as number of dead fetuses at 336 mg/kg, ip administered on morning of day 8 of gestation; format: toxicity, organism-based; set-up: dose 336 mg/kg, route intraperitoneal; conditions: in vivo; how it was run: as §2
# Mus musculus [23] = experiment: Teratogenic effect in SWV mouse assessed as number of litters at 336 mg/kg, ip administered on morning of day 8 of gestation; format: toxicity, organism-based; set-up: dose 336 mg/kg, route intraperitoneal; conditions: in vivo; how it was run: as §2
# Rattus norvegicus [24] = experiment: Anticonvulsant activity in albino Sprague-Dawley rat assessed as protection against maximal electroshock-induced seizures at 50 mg/kg, po after 4 hrs; format: functional, organism-based; set-up: dose 50 mg/kg; how it was run: as §3
# Mus musculus [25] = experiment: Teratogenic effect in SWV mouse assessed as resorptions at 671 mg/kg, ip administered on morning of day 8 of gestation; format: toxicity, organism-based; set-up: dose 671 mg/kg, route intraperitoneal; conditions: in vivo; how it was run: as §2
# Mus musculus [26] = experiment: Neurotoxicity in CF1 albino mouse at 300 mg/kg, ip after 0.5 hrs; format: toxicity, organism-based; set-up: dose 300 mg/kg, route intraperitoneal; conditions: in vivo; how it was run: as §4
# Mus musculus [27] = experiment: Teratogenic effect in SWV mouse assessed as number of dead fetuses at 671 mg/kg, ip administered on morning of day 8 of gestation; format: toxicity, organism-based; set-up: dose 671 mg/kg, route intraperitoneal; conditions: in vivo; how it was run: as §2
# Mus musculus [28] = experiment: Anticonvulsant activity in CF1 albino mouse assessed as protection against maximal electroshock-induced seizures at 150 mg/kg, ip after 0.5 hrs; format: functional, organism-based; set-up: dose 150 mg/kg; how it was run: as §1
# Rattus norvegicus [29] = experiment: Anticonvulsant activity in albino Sprague-Dawley rat assessed as protection against scMet-induced seizures at 50 mg/kg, po after 30 mins; format: functional
# How it was run: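 Male Sprague-Dawley albino rats (100-150 g) were given the compound orally as a suspension in 0.5% methylcellulose. Seizures were induced by subcutaneous pentylenetetrazol, dissolved in 0.9% saline as a 2.82% solution. The read-out was animals protected over animals tested.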
# Mus musculus [30] = experiment: Teratogenic effect in SWV mouse assessed as live fetuses at 336 mg/kg, ip administered on morning of day 8 of gestation; format: toxicity, organism-based; set-up: dose 336 mg/kg, route intraperitoneal; conditions: in vivo
# Mus musculus [31] = experiment: Anticonvulsant activity in CF1 albino mouse assessed as protection against maximal electroshock-induced seizures at 100 mg/kg, ip after 0.5 hrs; format: functional, organism-based; set-up: dose 100 mg/kg; how it was run: as §1
smiles,measurement,setting,value
CC1(C)C(C)(C)C1(F)C(N)=O,Activity,Mus musculus [1],Active
same,Activity,Mus musculus [2],0
same,Activity,Mus musculus [3],73.2%
same,Activity,Mus musculus [4],26.8%
same,PI,Mus musculus [5],2.1
same,Activity,Rattus norvegicus [6],inactive
same,Activity,Mus musculus [7],Non-toxic
same,Activity,Mus musculus [8],Non-toxic
same,PI,Rattus norvegicus [9],20
same,Activity,Mus musculus [10],127
same,Activity,Mus musculus [11],Non-toxic
same,ED50,Rattus norvegicus [12],30 mg/kg
same,Activity,Rattus norvegicus [13],inactive
same,Activity,Mus musculus [14],Toxic
same,Activity,Mus musculus [15],4
same,Activity,Mus musculus [16],10
same,Activity,Mus musculus [17],Toxic
same,Activity,Rattus norvegicus [18],inactive
same,Activity,Mus musculus [19],9.8%
same,Activity,Mus musculus [20],Non-toxic
same,Activity,Rattus norvegicus [21],inactive
same,Activity,Mus musculus [22],0
same,Activity,Mus musculus [23],8
same,Activity,Rattus norvegicus [24],inactive
same,Activity,Mus musculus [25],78.2%
same,Activity,Mus musculus [26],Toxic
same,Activity,Mus musculus [27],0
same,Activity,Mus musculus [28],inactive
same,Activity,Rattus norvegicus [29],75%
same,Activity,Mus musculus [30],90.2%
same,Activity,Mus musculus [31],Non-toxic

# — ChEMBL document CHEMBL1153988 (J Med Chem, 2009)
